Laboratory results published in ChEMBL document CHEMBL4371014, “Novel Allosteric Ligands of γ-Aminobutyric Acid Transporter 1 (GAT1) by MS Based Screening of Pseudostatic Hydrazone Libraries” (J Med Chem, 2018).
Active and inactive are the calls of the source. No cut-off for these calls is given here.

Key:
[1] = molecular target: Sodium- and chloride-dependent GABA transporter 1 (Homo sapiens) (UniProt P30531); conditions: 100 nM
[2] = molecular target: Sodium- and chloride-dependent GABA transporter 1 (Homo sapiens) (UniProt P30531); assay: Inhibition of human GAT1 expressed in HEK293 cells assessed as reduction in [3H]GABA uptake preincubated for 25 mins followed by [3H]GABA addition and measured after 4 mins by liquid scintillation counting method; type: cell-based
[3] = molecular target: Sodium- and chloride-dependent GABA transporter 1 (Homo sapiens) (UniProt P30531); conditions: 1 uM
[4] = molecular target: Sodium- and chloride-dependent GABA transporter 1 (Mus musculus) (UniProt P31648); assay: Inhibition of NO711 binding to mouse GAT1 expressed in HEK293 cell membranes assessed as residual binding at 1 uM preincubated for 4 hrs followed by NO711 addition and measured after 40 mins by LC-ESI-MS/MS analysis relative to control
How it was run: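 Single hydrazones formed in situ in the presence of mouse GAT1 from one aldehyde (1.0 µM) and hydrazine (200 µM). Formation ran 4 h, then NO711 MS marker was added for 40 min. Specifically bound NO711 was freed from the target and quantified by LC-ESI-MS/MS. Results are % remaining specific binding, means±SD of four replicates.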

[5] = test system: Slc6a13 GABA transporter mGAT3 (Mus musculus); assay: Inhibition of mouse GAT3 expressed in HEK293 cells assessed as reduction in [3H]GABA uptake at 100 uM preincubated for 25 mins followed by [3H]GABA addition and measured after 4 mins by liquid scintillation counting method relative to control
[6] = test system: Betaine/GABA transporter BGT1 (Mus musculus); assay: Inhibition of mouse GAT2 expressed in HEK293 cells assessed as reduction in [3H]GABA uptake at 100 uM preincubated for 25 mins followed by [3H]GABA addition and measured after 10 mins by liquid scintillation counting method relative to control
[7] = molecular target: Sodium- and chloride-dependent GABA transporter 1 (Mus musculus) (UniProt P31648); assay: Inhibition of mouse GAT1 expressed in HEK293 cells assessed as reduction in [3H]GABA uptake at 100 uM preincubated for 25 mins followed by [3H]GABA addition and measured after 4 mins by liquid scintillation counting method relative to control; type: cell-based
[8] = molecular target: Sodium- and chloride-dependent GABA transporter 1 (Homo sapiens) (UniProt P30531); assay: (§1) Non-competitive inhibition of human GAT1 expressed in COS cells assessed as reduction in [2H6]GABA uptake by measuring [2H6]GABA Bmax at 1 uM preincubated for 25 mins followed by [2H6]GABA addition and measured after 4 mins […] (reference value: 79.5 +/- 5 pmol/mg); type: cell-based
[9] = molecular target: Sodium- and chloride-dependent GABA transporter 1 (Homo sapiens) (UniProt P30531); assay: as §1, with “at 10” for “at 1”; type: cell-based
[10] = molecular target: T1, GABA transporter 4 (Mus musculus) (UniProt P31650); assay: Inhibition of mouse GAT4 expressed in HEK293 cells assessed as reduction in [3H]GABA uptake at 100 uM preincubated for 25 mins followed by [3H]GABA addition and measured after 4 mins by liquid scintillation counting method relative to control; type: cell-based
T1 sequence (whole entry): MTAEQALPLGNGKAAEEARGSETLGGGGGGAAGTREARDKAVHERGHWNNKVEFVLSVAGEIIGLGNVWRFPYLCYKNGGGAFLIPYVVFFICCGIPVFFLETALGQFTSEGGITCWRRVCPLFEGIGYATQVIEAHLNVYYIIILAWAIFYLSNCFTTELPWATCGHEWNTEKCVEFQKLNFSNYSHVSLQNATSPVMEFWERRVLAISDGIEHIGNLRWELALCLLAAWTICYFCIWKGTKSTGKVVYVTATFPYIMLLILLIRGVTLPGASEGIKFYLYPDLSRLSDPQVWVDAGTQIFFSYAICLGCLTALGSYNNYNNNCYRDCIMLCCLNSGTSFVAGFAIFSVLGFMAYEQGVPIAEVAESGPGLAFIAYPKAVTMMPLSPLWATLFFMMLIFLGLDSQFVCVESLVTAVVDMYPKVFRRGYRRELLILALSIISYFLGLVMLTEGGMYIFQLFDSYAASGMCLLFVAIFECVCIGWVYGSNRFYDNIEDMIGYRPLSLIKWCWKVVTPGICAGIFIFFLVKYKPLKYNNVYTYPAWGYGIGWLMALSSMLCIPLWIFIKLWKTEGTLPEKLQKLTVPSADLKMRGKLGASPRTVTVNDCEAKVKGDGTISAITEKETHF

Chain of Sodium- and chloride-dependent GABA transporter 1 (Homo sapiens) (P30531 whole entry, looked up): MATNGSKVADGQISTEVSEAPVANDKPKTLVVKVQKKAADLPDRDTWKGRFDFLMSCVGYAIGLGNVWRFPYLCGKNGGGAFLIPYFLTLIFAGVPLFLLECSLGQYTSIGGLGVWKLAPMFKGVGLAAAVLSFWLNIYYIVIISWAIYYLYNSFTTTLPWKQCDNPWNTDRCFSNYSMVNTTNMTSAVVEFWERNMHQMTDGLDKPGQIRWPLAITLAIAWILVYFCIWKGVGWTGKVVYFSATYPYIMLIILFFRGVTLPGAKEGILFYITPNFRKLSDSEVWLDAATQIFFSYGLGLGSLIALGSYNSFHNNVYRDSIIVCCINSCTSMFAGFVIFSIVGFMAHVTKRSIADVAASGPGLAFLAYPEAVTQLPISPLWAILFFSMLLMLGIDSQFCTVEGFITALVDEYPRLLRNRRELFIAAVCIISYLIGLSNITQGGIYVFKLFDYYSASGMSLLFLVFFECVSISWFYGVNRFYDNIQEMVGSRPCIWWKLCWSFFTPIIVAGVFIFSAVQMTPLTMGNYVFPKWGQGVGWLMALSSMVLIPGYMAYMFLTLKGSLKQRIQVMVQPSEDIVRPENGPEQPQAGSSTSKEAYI

SMILES	inhibition [2]	Activity [4] [%]	also measured
Cc1ccsc1C(=CCCN1CCC[C@@H](C(=O)O)C1)c1sccc1C	Active		Bmax [1]: 79.9 pmol/mg; Bmax [3]: 81 pmol/mg
O=C(O)C1=CCCN(CCON=C(c2ccccc2)c2ccccc2)C1	Active		
Cc1ccsc1-c1sc(/C=N/NCC[C@H]2CNC[C@H](C(=O)O)C2)cc1C (racemic)		> 50	
O=C(O)[C@H]1CNC[C@@H](CCN/N=C/c2ccc(-c3ccc(C(F)(F)F)cc3Cl)o2)C1 (racemic)	Active	47	
O=C(O)[C@H]1CNC[C@@H](CCN/N=C/c2ccc(-c3ccc(Cl)cc3Cl)o2)C1 (racemic)	Active	41	
O=C(O)[C@H]1CNC[C@@H](CN/N=C/c2ccc(-c3cc(C(F)(F)F)cc(C(F)(F)F)c3)o2)C1 (racemic)	Active	32	inhibition [5]: 65%; inhibition [6]: 84%; inhibition [7]: 50%; Bmax [8]: 57.1 pmol/mg; Bmax [9]: 38.9 pmol/mg; inhibition [10]: 79%
O=C(O)[C@H]1CNC[C@@H](CN/N=C/c2ccc(-c3cc(C(F)(F)F)ccc3Cl)o2)C1 (racemic)	Active	38	inhibition [5]: 57%; inhibition [6]: 91%; inhibition [10]: 57%
O=C(O)[C@H]1CNC[C@@H](CN/N=C/c2ccc(-c3ccc(C(F)(F)F)cc3Cl)o2)C1 (racemic)	Active	40	inhibition [5]: 59%; inhibition [6]: 65%; inhibition [10]: 53%
O=C(O)[C@H]1CNC[C@@H](CN/N=C/c2ccc(-c3cccc4ccccc34)o2)C1 (racemic)	Active	16	inhibition [6]: 64%; Bmax [8]: 48.4 pmol/mg; Bmax [9]: 28.3 pmol/mg
O=C(O)[C@H]1CNC[C@H](CCN/N=C/c2ccc(-c3ccc(C(F)(F)F)cc3Cl)o2)C1 (racemic)		> 50	
O=C(O)[C@H]1CNC[C@H](CCN/N=C/c2ccc(-c3ccccc3OC(F)(F)F)o2)C1 (racemic)		> 50	
O=C(O)[C@H]1CNC[C@H](CCN/N=C/c2ccc(C#Cc3ccccc3)s2)C1 (racemic)		> 50	
O=C(O)[C@H]1CNC[C@H](CCN/N=C/c2ccccc2-n2cccc2)C1 (racemic)		> 50	
O=C(O)[C@H]1CNC[C@H](CCN/N=C/c2cccn2-c2ccc(C(F)(F)F)cc2)C1 (racemic)		> 50	
O=C(O)[C@H]1CNC[C@H](CCN/N=C/c2csc3ccccc23)C1 (racemic)		> 50	
O=C(O)[C@H]1CNC[C@H](CCN/N=C/c2sccc2-n2cccc2)C1 (racemic)		> 50	
O=C(O)[C@H]1CNC[C@H](CN/N=C/c2ccc(-c3ccccc3OC(F)(F)F)o2)C1 (racemic)		> 50	
O=C(O)[C@H]1CNC[C@H](CN/N=C/c2ccc(C#Cc3ccccc3)s2)C1 (racemic)		> 50	
O=C(O)[C@H]1CNC[C@H](CN/N=C/c2cccn2-c2ccc(C(F)(F)F)cc2)C1 (racemic)		> 50	
